The source made the active and inactive calls. The rule behind the calls is not given here.
How the values were obtained:
3T3-L1 [1] = experiment: Decrease in lipid droplet accumulation in mouse 3T3L1 cells at 1 uM measured during 0 to 3,0 to 6,0 to 9, 3 to 6, 3 to 9 and 6 to 9 days by oil red O staining based microscopic analysis; format: functional, cell-based
Summary of the method: (§1)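 3T3-L1 cells given 1 µM compound during day 0-3, 0-6, 0-9, 3-6, 3-9 or 6-9 of differentiation. On Day 9, intracellular lipid measured by TG assay (Triton lysate, GPO-POD kit, per protein) and by Oil Red O staining with microscopy; n = 3.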

[2] = Cell cycle arrest in mouse 3T3L1 cells assessed as number of cells at G2/M phase at 0.3 uM after 24 hrs by flow cytometry (reference value: 37.2%); format: functional, cell-based; settings: 3T3-L1
3T3-L1 [3] = experiment: Induction of apoptosis in mouse 3T3L1 cells assessed as early apoptotic cells at 0.3 uM after 24 hrs by annexin-V-FITC and PI staining based flow cytometry (reference value: 0.56%); format: functional
[4] = Cell cycle arrest in mouse 3T3L1 cells assessed as number of cells at G2/M phase at 1 uM after 24 hrs by flow cytometry (reference value: 37.2%); format: functional, cell-based; settings: 3T3-L1
[5] = target: T1, Serine/threonine-protein kinase STK11 (Mus musculus) (UniProt Q9WTK7); experiment: Activation of LKB1-mediated ACC in mouse 3T3L1 cells assessed as increase in phophorylated ACC level at 3 uM by western blot analysis; format: cell-based; settings: 3T3-L1, TDE = time-dependent effect
T1 sequence (whole entry): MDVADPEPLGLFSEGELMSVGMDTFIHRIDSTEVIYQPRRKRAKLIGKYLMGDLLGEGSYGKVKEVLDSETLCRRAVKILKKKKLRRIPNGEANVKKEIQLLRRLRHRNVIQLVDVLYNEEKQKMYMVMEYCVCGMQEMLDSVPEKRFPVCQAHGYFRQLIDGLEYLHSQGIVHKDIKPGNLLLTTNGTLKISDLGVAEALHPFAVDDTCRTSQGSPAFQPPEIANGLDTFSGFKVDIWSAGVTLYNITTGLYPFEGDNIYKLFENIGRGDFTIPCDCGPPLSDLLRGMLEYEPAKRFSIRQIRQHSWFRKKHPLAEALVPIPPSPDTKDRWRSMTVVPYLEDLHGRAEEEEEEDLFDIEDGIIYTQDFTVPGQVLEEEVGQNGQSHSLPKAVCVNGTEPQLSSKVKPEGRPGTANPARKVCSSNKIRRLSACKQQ
Summary of the method: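 3T3-L1 preadipocytes held in adipogenic cocktail with or without compound at 3 µM, time course (10 min, 2 h, 24 h) during differentiation. Lysis in RIPA with protease/phosphatase inhibitors, SDS-PAGE, PVDF, BSA block, primary antibody 16 h at 4 °C, HRP secondary. Bands normalized to GAPDH, with the 10 min DMSO group set as 100%; n = 3.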

HepG2 [6] = experiment: Decrease in triglyceride level in human HepG2 cells at 10 uM after 24 hrs by GPO-POD assay in presence of 0.5 mM oleic acid sodium; format: functional
Summary of the method: (§2)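 HepG-2 cells seeded, then after 24 h exposed to 0.5 mM oleic acid sodium plus compound (1 µM; dose series up to 10 µM) for 24 h, DMSO vehicle. Cells lysed in 0.2% Triton X-100 for 1 h, sonicated, centrifuged. Triglyceride measured by GPO-POD kit and cholesterol by kit, both normalized to BCA protein; n = 3.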

[7] = Downregulation of C/EBP alpha mRNA level in mouse 3T3L1 cells at 0.3 to 3 uM after 24 hrs by RT-PCR analysis; format: functional, cell-based; settings: 3T3-L1
Summary of the method: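 3T3-L1 preadipocytes in adipogenic cocktail with compound (0.3-3.0 µM; 3 µM for the 2 h and 24 h time course). Total RNA extracted, cDNA made from 1 µg RNA with oligo primer, then PCR: 95 °C 10 min, 35 cycles of 95 °C 30 s, annealing 45 s, 72 °C 1 min, final 72 °C 10 min. Normalized to actin; n = 3.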

[8] = Upregulation of LKB1 expression in mouse 3T3L1 cells at 3 uM after 2 and 24 hrs by western blot analysis; format: functional, cell-based; settings: 3T3-L1
Summary of the method: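 During 3T3-L1 differentiation with adipogenic cocktail, cells were treated with 3 µM compound for 10 min, 2 h or 24 h. Lysates in RIPA with protease/phosphatase inhibitors were run on SDS-PAGE and Western blotted. Proteins were normalized to GAPDH and expressed relative to the 10 min DMSO group, which was set at 100%; n = 3 independent experiments.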

[9] = Decrease in triglyceride level in mouse 3T3L1 cells at 1 uM measured during 3 to 6 days by oil red O staining based microscopic analysis; format: functional, cell-based; settings: 3T3-L1; summary of the method: as §1
[10] = Downregulation of PPAR-gamma level in mouse 3T3L1 cells at 0.3 to 3 uM after 3 days by western blot analysis; format: functional, cell-based; settings: 3T3-L1
Summary of the method: (§3)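 3T3-L1 preadipocytes incubated in adipogenic cocktail with or without compound (0.3, 1.0, 3.0 µM) for the stated periods. Protein levels measured by Western blot (RIPA lysis, PVDF, BSA block, primary 16 h at 4 °C, HRP secondary), normalized to GAPDH/Tubulin and expressed relative to controls; n = 3.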

3T3-L1 [11] = experiment: Induction of apoptosis in mouse 3T3L1 cells assessed as late apoptotic cells at 0.3 uM after 24 hrs by annexin-V-FITC and PI staining based flow cytometry (reference value: 0.03%); format: functional
3T3-L1 [12] = experiment: Inhibition of adipogenesis in mouse 3T3L1 cells assessed as reduction in mature adipocytes number at 1 uM measured during 0 to 3,0 to 6,0 to 9, 3 to 6, 3 to 9 and 6 to 9 days by oil red O staining based microscopic analysis; format: functional, cell-based
Summary of the method: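 Differentiation was induced two days post-confluence (day 0) with IBMX/dexamethasone/insulin for 3 days, then insulin medium. Compound at 1 µM was present during days 0-3, 0-6, 0-9, 3-6, 3-9 or 6-9. On day 9, cells were fixed in 4% formaldehyde, stained with Oil Red O for 30 min, and imaged by microscopy. A TG assay was also run; DMSO vehicle served as control.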

[13] = Downregulation of C/EBP alpha level in mouse 3T3L1 cells at 0.3 to 3 uM after 3 days by western blot analysis; format: functional, cell-based; settings: 3T3-L1; summary of the method: as §3
3T3-L1 [14] = experiment: Inhibition of cell differentiation in mouse 3T3L1 cells assessed as delayed time point of cell contact inhibition at 0.5 uM for 9 days; format: functional
Summary of the method: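 3T3-L1 preadipocytes were induced to differentiate (IBMX/dexamethasone/insulin for 3 days, then insulin) with compound added from day 0 at 0.5 or 5 µM; DMSO vehicle served as control. Cells were collected and counted every day to follow proliferation and to find when contact inhibition resumed.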

[15] = Downregulation of SCD-1 level in mouse 3T3L1 cells after 6 days by western blot analysis; format: functional, cell-based; settings: 3T3-L1; summary of the method: as §3
[16] = Cell cycle arrest in mouse 3T3L1 cells assessed as number of cells at S phase at 1 uM after 24 hrs by flow cytometry (reference value: 18.1%); format: functional, cell-based; settings: 3T3-L1
[17] = Downregulation of SREBP-1c level in mouse 3T3L1 cells at 0.3 to 3 uM after 3 days by western blot analysis; format: functional, cell-based; settings: 3T3-L1; summary of the method: as §3
3T3-L1 [18] = experiment: Induction of apoptosis in mouse 3T3L1 cells assessed as late apoptotic cells at 3 uM after 24 hrs by annexin-V-FITC and PI staining based flow cytometry (reference value: 0.03%); format: functional
HepG2 [19] = experiment: Decrease in cholesterol level in human HepG2 cells at 1 uM after 24 hrs by […] assay in presence of 0.5 mM oleic acid sodium; format: functional; summary of the method: as §2

**Q.** Which results are given for O=Cc1c(-c2nc(NCCN3CCCC3)c3ccccc3n2)[nH]c2ccccc12?
**A.** inhibition (3T3-L1 [1]): Active; Activity [2]: 40.2%; Activity (3T3-L1 [3]): 1.58%; Activity [4]: 46.9%; Activity [5]: tde; inhibition (INH) (HepG2 [6]): 32%; inhibition [7]: Active; Activity [8]: Active; inhibition [9]: 80%; inhibition [10]: Active; Activity (3T3-L1 [11]): 0.47%; inhibition (3T3-L1 [12]): Active; inhibition [13]: Active; Time (3T3-L1 [14]): 6 days; inhibition [15]: Dose-dependent effect; Activity [16]: 5.2%; inhibition [17]: Active; Activity (3T3-L1 [18]): 0.42%; inhibition (INH) (HepG2 [19]): <10%

Source: ChEMBL document CHEMBL3734704, “Synthesis and Biological Evaluation of Novel Bouchardatine Derivatives as Potential Adipogenesis/Lipogenesis Inhibitors for Antiobesity Treatment” (J Med Chem, 2015)
